The record followed here is ChEMBL document CHEMBL3044605, “Inhibition of the Fe(4)S(4)-cluster-containing protein IspH (LytB): electron paramagnetic resonance, metallacycles, and mechanisms” (J Am Chem Soc, 2010).

The assay has as its target T1, 4-hydroxy-3-methylbut-2-enyl diphosphate reductase (Aquifex aeolicus (strain VF5), UniProt O67625).
T1 sequence (O67625 whole entry): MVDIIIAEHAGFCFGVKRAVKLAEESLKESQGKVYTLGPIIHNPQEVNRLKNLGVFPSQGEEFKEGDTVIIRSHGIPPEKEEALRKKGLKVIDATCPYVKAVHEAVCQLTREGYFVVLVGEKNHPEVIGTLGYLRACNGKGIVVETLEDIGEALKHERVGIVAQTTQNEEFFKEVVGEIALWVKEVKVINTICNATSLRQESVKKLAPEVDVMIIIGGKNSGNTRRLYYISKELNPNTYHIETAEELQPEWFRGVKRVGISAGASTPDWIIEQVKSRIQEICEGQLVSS
As to the kind of experiment: Inhibition of Aquifex aeolicus IspH expressed in Escherichia coli BL21 (DE3) using HMBPP substrate. It counts as single protein. The procedure, abridged:
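A. aeolicus IspH expressed in BL-21(DE3), Ni-NTA purified, Fe4S4 cluster reconstituted anaerobically (DTT, sulfur, FeCl3; A410/A280 ≥0.38). Anaerobic assay, room temp, pH 8.0 Tris/NaCl/glycerol buffer, 0.4 mM dithionite, 2 mM methyl viologen, 72 nM IspH. Inhibitor preincubated 10 min, then 34 μM HMBPP added. Initial rates at 732 nm, dose-response fit for IC50; Ki via Cheng-Prusoff (KM 7 μM).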
In the case of `Cc1ccc[n+](CC(O)(P(=O)([O-])O)P(=O)(O)O)c1` (configuration not stated), the IC50 – broadly, the midpoint of a concentration-inhibition curve – stood at 540 µM.

Molecule `CC(Cc1cccnc1)(P(=O)(O)O)P(=O)(O)O` had an IC50 above 1000 µM.

As to `O=P(O)(O)OP(=O)(O)OCc1cccnc1`, the IC50 is 38 µM.

In turn, `O=P(O)(O)OP(=O)(O)OCc1ccc(Cl)nc1` showed an IC50 of 3700 µM.

In turn, `O=P(O)(O)C(CNc1ccccn1)P(=O)(O)O` registered an IC50 above 1000 µM.

`O=P(O)(O)C(O)(Cc1ccccn1)P(=O)(O)O` yielded an IC50 of 485 µM.

Consider `Cc1ccnc(NC(P(=O)(O)O)P(=O)(O)O)c1`, for which the IC50 came out at 67 µM. This IC50 lies about 7.2-fold lower than the previous one.

In the case of `O=P(O)(O)C(Cc1cccnc1)P(=O)(O)O`, the IC50 was above 1000 µM.

Turning to `C[n+]1cccc(CC(O)(P(=O)(O)O)P(=O)(O)O)c1`, the IC50 was above 1000 µM.

`N#CCCOP(=O)(O)OP(=O)(O)O` [2-CYANOETHYL DIPHOSPHATE] returned an IC50 of 53 µM.

For the molecule `O=P(O)(O)OP(=O)(O)OCC#CCO` [4-HYDROXYBUT-2-YNYL DIPHOSPHATE], half-maximal inhibition (IC50) was put at 26 µM.

For the molecule `O=P(O)(O)OP(=O)(O)OCc1ccccn1` [(PYRIDIN-2-YL)-METHYL-DIPHOSPHATE], the IC50 is 1200 µM.

The molecule `O=P(O)(O)OP(=O)(O)OCc1ccncc1` [(PYRIDIN-4-YL)-METHYL-DIPHOSPHATE] showed an IC50 of 149 µM.

For `C#CCCOP(=O)(O)OP(=O)(O)O` [BUT-3-YNYL DIPHOSPHATE], the IC50 is 0.45 µM and the Ki (usually the equilibrium dissociation constant of an inhibitor or competing ligand from its target) turned out to be 0.06 µM.

Molecule `N#CCOP(=O)(O)OP(=O)(O)O` [CYANOMETHYL DIPHOSPHATE] gave an IC50 of 245 µM.

Molecule `C#CCCCOP(=O)(O)OP(=O)(O)O` [PENT-4-YNYL DIPHOSPHATE] came in with an IC50 of 6.5 µM.

In turn, `C#CCOP(=O)(O)OP(=O)(O)O` [PROP-2-YNYL DIPHOSPHATE] returned an IC50 of 6.7 µM.

`O=P(O)(O)OP(=O)(O)OCCc1cccnc1` [PYRIDIN-3-YL-ETHYL-DIPHOSPHATE] gave a 50% inhibitory concentration (IC50) of 9.1 µM and a Ki of 1.2 µM.

On to `O=P(O)(O)OP(=O)(O)OCCCc1cccnc1` [PYRIDIN-3-YL-PROPYL-DIPHOSPHATE], for which the IC50 amounted to 463 µM.

Take `O=P(O)(O)C(O)(Cc1cccnc1)P(=O)(O)O` [RISEDRONIC ACID]: the concentration for half-maximal inhibition (IC50) was above 1000 µM.
